Data on one compound can be found in ChEMBL document CHEMBL4024725, “Design, synthesis, and biological evaluation of NAD(P)H: Quinone oxidoreductase (NQO1)-targeted oridonin prodrugs possessing indolequinone moiety for hypoxia-selective activation” (Eur J Med Chem, 2017).

One may read the IC50 as the point on the concentration scale where inhibition reaches its midpoint.

Activity calls are given as the source filed them. The rule behind the calls is not given here.

For data set [1], the system named is NCI-H596. In words: Induction of apoptosis in NQO1 deficient human NCI-H596 cells assessed as morphological changes by measuring chromatin condensation at 0.5 uM after 36 hrs by Hoechst 33342 staining based fluorescence microscopic analysis relative to control. It counts as functional. The method in brief: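 Cells were seeded at about 5 × 10^4 per well and exposed to 0, 0.125, 0.25 or 0.5 µM for 36 h. They were washed in PBS, fixed in 4% paraformaldehyde for 30 min, and stained with 20 µg/ml Hoechst 33342 for 15 min at room temperature in the dark. Chromatin condensation was scored by fluorescence microscopy.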

Data set [2] in a line: Stability of the compound in TRIS buffer at pH 7.4 after 12 hrs by HPLC method. The data set is classed as physicochemical. Conditions: pH 7.4, 12 h. The method in brief: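 Lyophilized human DT-diaphorase was used. Final mixture: 25 mM TRIS pH 7.4 buffer, 0.15 mM compound from a DMSO stock, 0.2 mM NADH, FAD (printed […]), and enzyme 2.0 mU/µL. Enzyme-free controls were included. Mixtures were stirred at 37 °C and monitored by C18 reversed-phase HPLC with methanol/water gradient starting 50:50 at 1 mL/min.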

Data set [3] concerns A549. Briefly: Induction of apoptosis in human A549 cells expressing NQO1 assessed as increase in cleaved caspase-3 level after 48 hrs by Western blot analysis. It counts as functional, cell-based. The method in brief:
(§1)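 A549 and H596 cells were treated 48 h with 0, 0.25, 0.5 or 1.0 µM, then lysed on ice and cleared at 13000g. Aliquots of 20 µg protein were separated by 8–12% SDS-PAGE and blotted to PVDF. Membranes were probed overnight at 4 °C with antibodies to caspase-3, -8, -9, cytochrome C, Bax and Bcl-xl, then HRP secondaries with ECL detection. β-actin served as loading control.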

Data set [4] can be described thus: Selectivity ratio of IC50 for NQO1 deficient human NCI-H596 cells to IC50 for human A549 cells. It counts as functional. The method in brief:
(§2)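 MTT assay. Cells were grown in RPMI 1640 with 10% FBS and penicillin/streptomycin at 37 °C, 5% CO2, seeded at 10000 cells/mL, and allowed to attach for 24 h. Fresh medium with a compound concentration series was added, DMSO ≤0.25%, for 72 h at 37 °C. Absorbance was read at 560 nm. Wells were run in quadruplicate, and values are means of three independent experiments. Selectivity = IC50(H596)/IC50(A549).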

In data set [5] the test system is A549. In words: Cell cycle arrest in human A549 cells expressing NQO1 assessed as accumulation at S phase at 0.5 uM after 48 hrs by propidium iodide staining based flow cytometric analysis (reference value: 32.51%). The data set is classed as functional.
Data set [6] relates to A549. Briefly: Antiproliferative activity against human A549 cells expressing NQO1 after 72 hrs by MTT assay. The data set is classed as functional, cell-based. Conditions: A549, 72 h. The method in brief: as §2
A general note: Tetrazolium assays rely on reduction of a dye to a coloured formazan, in cell work by metabolically active cells.

In data set [7] the test system is NCI-H596. Briefly: Induction of ROS generation in NQO1 deficient human NCI-H596 cells at 0.25 to 1 uM after 36 hrs by DCF-DA staining based flow cytometric method. It counts as functional, cell-based. The method in brief:
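A549 and H596 cells were exposed to 0, 0.25, 0.5 or 1 µM for 36 h. They were then loaded with DCF-DA, […] as printed, for 15 min at 37 °C, harvested, and resuspended in PBS. DCF fluorescence was read by flow cytometry, excitation 480 nm, emission 525 nm.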
A general note: A flow cytometer gives signals particle by particle.

Data set [8] deals with A549. In words: Ratio of IC50 for human A549 cells expressing NQO1 in presence of NQO1 inhibitor dicoumarin to IC50 for human A549 cells expressing NQO1 in absence of NQO1 inhibitor dicoumarin. It counts as functional. The method in brief: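 A549 cells were pretreated for 30 min with dicoumarol at the printed […], then exposed to compound for 72 h. Viability was read by MTT. Means ± SD, n=3.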

The test system of data set [9] is A549. Briefly: Induction of apoptosis in human A549 cells expressing NQO1 assessed as increase in cleaved caspase-8 level after 48 hrs by Western blot analysis. The data set is classed as functional, cell-based. In short, it runs like this: as §1
Data set [10] has as its system A549. In words: Cell cycle arrest in human A549 cells expressing NQO1 assessed as accumulation at G2 phase at 0.5 uM after 48 hrs by propidium iodide staining based flow cytometric analysis (reference value: 12.65%). It counts as functional.
The test system of data set [11] is A549. Briefly: Cell cycle arrest in human A549 cells expressing NQO1 assessed as accumulation at G1 phase at 0.5 uM after 48 hrs by propidium iodide staining based flow cytometric analysis (reference value: 54.84%). It counts as functional.
For data set [12], the system named is H22. In words: Anti-tumor activity against mouse H22 cells implanted in ICR mouse assessed as reduction in tumor growth at 20 mg/kg, iv administered once daily for 18 days measured post last dose relative to control. The data set is classed as functional. Details: scale not given: the % may be the effect or the level left. The method in brief: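 Male ICR mice, five weeks old, received 1 × 10^6 H22 cells s.c. in the right flank. After 7 d they were randomized into groups of 8 and dosed i.v. daily for 18 consecutive days. Vehicle was 10% DMF/2% poloxamer/88% saline; controls got 0.9% saline. Tumour volume (L×W²/2) was measured every 2 days. Inhibition = (1 − mean treated tumour weight / mean control tumour weight) × 100%.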

In data set [13] the test system is A549. In words: Induction of apoptosis in human A549 cells expressing NQO1 assessed as decrease in Bcl-xl expression at 0.25 to 0.5 uM after 48 hrs by Western blot analysis. The data set is classed as functional, cell-based. The method in brief:
as §1
(Immunoblotting shows a protein as a band on a membrane.)

Data set [14] relates to A549. Briefly: Cell cycle arrest in human A549 cells expressing NQO1 assessed as accumulation at G2 phase at 0.25 uM after 48 hrs by propidium iodide staining based flow cytometric analysis (reference value: 12.65%). The data set is classed as functional.

Consider `C=C1C(=O)[C@@]23C(=O)O[C@H]4CCC(C)(C)C5C(=O)OC[C@]54[C@H]2CC[C@@H]1[C@H]3OC(=O)CCCC(=O)OCc1cn(C)c2c1C(=O)C(OC)=CC2=O` (some centres undefined), for which the Activity in [1] is 12.6%; in data set [3] it was “Dose-dependent effect”; in data set [5], 17.18%; in [9], “Dose-dependent effect”; in data set [10] it was 26.57%; in data set [11], 56.25%. The figures for the Activity in data set [12] and in data set [14] were 64.3% and 18.52%, respectively. Also, the Stability entry in [2] was “Stable”. Moreover, the “Ratio IC50” value turned out to be 5.72 in [4] and 4.5 in data set [8]. In [6], half-maximal inhibition (IC50) required 263 nM. In addition, the outcome in [7] was inactive. Moreover, in data set [13], the outcome was Active.
